Results published in ChEMBL document CHEMBL3994577, “New amphiphilic neamine conjugates bearing a metal binding motif active against MDR E. aerogenes Gram-negative bacteria” (2017).
In brackets after ≈: the same amount, converted by molar mass. Activity calls are given as the source filed them. No cut-off for these calls is given here. Bridge positions count the residues as written; N and C are the ends. Square brackets hold non-standard residues; d marks the D form. Peptide text beside a SMILES is read from it. * marks the point of attachment. βNA = c1ccc2cc(N*)ccc2c1; Dab = NCC[C@H](N)C(=O)O

Legend:
[1] = tested on: Klebsiella aerogenes; experiment: Induction of membrane permeability in multidrug resistant Enterobacter aerogenes EA289 over-expressing AcrAB-TolC assessed as nitrocefin hydrolysis at 3 uM up to 20 mins in presence of CCCP relative to control; format: functional
Summary of the method: (§1)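 EA289 grown to exponential phase (OD600 0.5), washed in PPB (K₂HPO₄ 20 mM, MgCl₂ 1 mM, pH 7), adjusted to OD 0.375. Cells mixed with two-fold dilutions of compound (final 2–64 µM) plus CCCP 3.3 µM at 37°C. Nitrocefin added at t=0; OD490 followed for 1 h. Duplicate or triplicate.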

[2] = tested on: Escherichia coli; experiment: Antibacterial activity against wild type Escherichia coli AG100 after 18 hrs by broth dilution method; format: functional; details: AG100, 18 h
Summary of the method: (§2)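 Broth microdilution MIC in MH broth with two-fold serial dilutions of compounds from DMSO solutions (final DMSO ≤ 0.5%). Inoculum was 2x10⁵ cfu per 200 µL, incubated 18 h at 37°C. MIC was the lowest concentration with no visible growth, given as the mean of at least three independent experiments, in µM. AG100A was grown with kanamycin (50 µg.mL^-1).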

[3] = tested on: Escherichia coli; experiment: Antibacterial activity against AcrAB deficient Escherichia coli AG100A after 18 hrs by broth dilution method; format: functional; summary of the method: as §2
[4] = tested on: Klebsiella aerogenes; experiment: Antibacterial activity against multidrug resistant Enterobacter aerogenes EA289 over-expressing AcrAB-TolC after 18 hrs by broth dilution method; format: functional; details: EA289, 18 h
Summary of the method: (§3)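 Broth microdilution in MH broth. Inoculum 2x10⁵ cfu per well, with two-fold serial dilutions of compound from DMSO stocks (final DMSO ≤0.5%). MIC is the lowest concentration with no visible growth after 18 h at 37°C. Values are means of at least three independent experiments, in µM. Strains grown at 37°C; EA298 kept with kanamycin 50 µg.mL^-1.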

[5] = tested on: Klebsiella aerogenes; experiment: Antibacterial activity against Enterobacter aerogenes EA298 TolC deficient after 18 hrs by broth dilution method; details: EA298, 18 h
[6] = tested on: Klebsiella aerogenes; experiment: Induction of membrane permeability in multidrug resistant Enterobacter aerogenes EA289 over-expressing AcrAB-TolC assessed as nitrocefin hydrolysis at 0.75 to 48 uM after 1 hr in presence of CCCP; format: functional
[7] = tested on: Escherichia coli; experiment: Antibacterial activity against wild type Escherichia coli AG100 after 18 hrs in presence of polymyxin B nonapeptide by broth dilution method; format: functional; details: AG100, 18 h
[8] = tested on: Escherichia coli; experiment: Antibacterial activity against AcrAB deficient Escherichia coli AG100A after 18 hrs in presence of polymyxin B nonapeptide by broth dilution method; format: functional
[9] = tested on: Klebsiella aerogenes; experiment: Antibacterial activity against multidrug resistant Enterobacter aerogenes EA289 over-expressing AcrAB-TolC after 18 hrs in presence of polymyxin B nonapeptide by broth dilution method; format: functional; details: EA289, 18 h; summary of the method: as §3
[10] = tested on: Klebsiella aerogenes; experiment: Induction of membrane permeability in multidrug resistant Enterobacter aerogenes EA289 over-expressing AcrAB-TolC assessed as increase in nitrocefin hydrolysis measured for 1 hr in presence of CCCP; format: functional; summary of the method: as §1
[11] = tested on: Klebsiella aerogenes; experiment: Antibacterial activity against Enterobacter aerogenes EA298 TolC deficient after 18 hrs in presence of polymyxin B nonapeptide by broth dilution method; details: EA298, 18 h
[12] = tested on: Klebsiella aerogenes; experiment: Decrease in 1,2'-DiNaphtylAmine efflux in multidrug resistant Enterobacter aerogenes EA289 over-expressing AcrAB-TolC up to 32 uM after 18 hrs measured every 4 sec for 6 mins in presence of glucose by fluorescence assay; format: functional
Summary of the method: (§4)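 EA289 grown 24 h at 37°C, washed and resuspended in PPB at OD600 0.25. Cells loaded with 1,2'-DNA 32 µM plus CCCP 5 µM for 18 h at 37°C in the dark, washed, then mixed with compound (final 0.5–128 µM) at 37°C. Fluorescence (ex 370/em 420 nm) read every 4 s for 6 min. Glucose added at cycle 20 (~100 s) to start efflux.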

[13] = tested on: Klebsiella aerogenes; experiment: Decrease in 1,2'-DiNaphtylAmine efflux in multidrug resistant Enterobacter aerogenes EA289 over-expressing AcrAB-TolC at 8 to 16 uM after 18 hrs measured every 4 sec for 6 mins in presence of glucose by fluorescence assay; format: functional; summary of the method: as §4
[14] = tested on: Klebsiella aerogenes; experiment: Induction of membrane permeability in multidrug resistant Enterobacter aerogenes EA289 over-expressing AcrAB-TolC assessed as nitrocefin hydrolysis at 64 uM after 1 hr in presence of CCCP relative to control; format: functional; parameters: scale not given: the % may be the effect or the level left; summary of the method: as §1
[15] = tested on: Klebsiella aerogenes; experiment: Decrease in 1,2'-DiNaphtylAmine efflux in multidrug resistant Enterobacter aerogenes EA289 over-expressing AcrAB-TolC at 32 uM after 18 hrs measured every 4 sec for 6 mins in presence of glucose by fluorescence assay; format: functional; summary of the method: as §4
[16] = Binding affinity to Zn2+ in Muller-Hinton broth at 50 uM by ESI-MS analysis
Summary of the method: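 Free ligand incubated in Mueller Hinton broth, the medium used for the antibacterial assays, then analysed by positive-ion ESI mass spectrometry for metal-bound species. […] Preformed Zn(II) and Cu(II) complexes were incubated in MH under the same conditions to check their stability.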

[17] = tested on: Klebsiella aerogenes; experiment: Induction of membrane permeability in multidrug resistant Enterobacter aerogenes EA289 over-expressing AcrAB-TolC assessed as nitrocefin hydrolysis at 32 uM after 50 mins in presence of CCCP relative to control; format: functional; parameters: scale not given: the % may be the effect or the level left; summary of the method: as §1
[18] = tested on: Klebsiella aerogenes; experiment: Decrease in 1,2'-DiNaphtylAmine efflux in multidrug resistant Enterobacter aerogenes EA289 over-expressing AcrAB-TolC up to 128 uM after 18 hrs measured every 4 sec for 6 mins in presence of glucose by fluorescence assay

Molecule	MIC [2] [µM]	MIC [3] [µM]	MIC [4] [µM]	MIC [5] [µM]	MIC [7] [µM]	MIC [8] [µM]	MIC [9] [µM]	Activity [10]	MIC [11] [µM]	further results
POLYMYXIN B										Activity [1]: Active
O=C(O)c1cn(C2CC2)c2cc(N3CCNCC3)c(F)cc2c1=O [CIPROFLOXACIN]	0.125 (≈ 0.0414 µg/mL)	0.03 (≈ 0.00994 µg/mL)	64 (≈ 21.2 µg/mL)	8 (≈ 2.65 µg/mL)						
O=C(N[C@H](CO)[C@H](O)c1ccc([N+](=O)[O-])cc1)C(Cl)Cl [CHLORAMPHENICOL]	8 (≈ 2.59 µg/mL)	1 (≈ 0.323 µg/mL)	> 128	32 (≈ 10.3 µg/mL)						
CN1CCN(c2c(F)cc3c(=O)c(C(=O)O)cn(CCF)c3c2F)CC1 [FLEROXACIN]	0.5 (≈ 0.185 µg/mL)	0.125 (≈ 0.0462 µg/mL)	> 128	16 (≈ 5.91 µg/mL)						
CC(C)C[C@@H]1NC(=O)[C@@H](Cc2ccccc2)NC(=O)[C@H](CCN)NC(=O)[C@@H](NC(=O)[C@H](CCN)NC(=O)[C@@H](N)[C@@H](C)O)CCNC(=O)[C@H]([C@@H](C)O)NC(=O)[C@H](CCN)NC(=O)[C@H](CCN)NC1=O (H-T[Dab][Dab][Dab][dF]L[Dab][Dab]T; lactam 3-C)										Activity [6]: inactive
NCCCCCCO[C@@H]1[C@@H](OCc2ccc3ccccc3c2)[C@H](N)C[C@H](N)[C@H]1O[C@H]1O[C@H](CN)[C@@H](OCc2ccc3ccccc3c2)[C@H](OCc2ccc3ccccc3c2)[C@H]1N	8 (≈ 6.74 µg/mL)	8 (≈ 6.74 µg/mL)	16 (≈ 13.5 µg/mL)	4 (≈ 3.37 µg/mL)	8	4	16 to 32	Dose-dependent effect	4 to 8	
[N-]=[N+]=NCCCCCCO[C@@H]1[C@@H](OCc2ccc3ccccc3c2)[C@H](N)C[C@H](N)[C@H]1O[C@H]1O[C@H](CN)[C@@H](OCc2ccc3ccccc3c2)[C@H](OCc2ccc3ccccc3c2)[C@H]1N	32 (≈ 27.8 µg/mL)	32 (≈ 27.8 µg/mL)	16 (≈ 13.9 µg/mL)	16 (≈ 13.9 µg/mL)	32	16	8 to 32		32	
N#CC(C#N)=NNc1cccc(Cl)c1										Activity [12]: Active
NC[C@H]1O[C@H](O[C@H]2[C@H](OCCCCCCNC(=O)CCCC(=O)N3CCCNCCNCCCNCC3)[C@@H](OCc3ccc4ccccc4c3)[C@H](N)C[C@@H]2N)[C@H](N)[C@@H](OCc2ccc3ccccc3c2)[C@@H]1OCc1ccc2ccccc2c1	4 (≈ 4.55 µg/mL)	2 (≈ 2.28 µg/mL)	4 to 16 (≈ 4.55 to 18.2 µg/mL)	2 to 4 (≈ 2.28 to 4.55 µg/mL)	2	1 to 2	8	Dose-dependent effect	2	Activity [13]: Active
NC[C@H]1O[C@H](O[C@H]2[C@H](OCCCCCCNC(=O)CCCC(=O)Nc3cccc(CN(Cc4ccccc4)Cc4ccccc4)c3)[C@@H](OCc3ccc4ccccc4c3)[C@H](N)C[C@@H]2N)[C@H](N)[C@@H](OCc2ccc3ccccc3c2)[C@@H]1OCc1ccc2ccccc2c1	128 (≈ 159 µg/mL)	32 to 128 (≈ 39.7 to 159 µg/mL)	128 (≈ 159 µg/mL)	64 to 128 (≈ 79.4 to 159 µg/mL)	32 to 64	32	128	Dose-dependent effect	32 to 64	Activity [14]: 20%; Activity [15]: Active
NC[C@H]1O[C@H](O[C@H]2[C@H](OCCCCCCNC(=O)CCCC(=O)Nc3cccc(CN(Cc4ccccn4)Cc4ccccn4)n3)[C@@H](OCc3ccc4ccccc4c3)[C@H](N)C[C@@H]2N)[C@H](N)[C@@H](OCc2ccc3ccccc3c2)[C@@H]1OCc1ccc2ccccc2c1	2 to 4 (≈ 2.49 to 4.97 µg/mL)	2 (≈ 2.49 µg/mL)	4 (≈ 4.97 µg/mL)	2 to 8 (≈ 2.49 to 9.95 µg/mL)	2 to 4	2	4 to 8	Dose-dependent effect	2	Activity [16]: Active; Activity [17]: 90%; Activity [13]: Active
NC[C@H]1O[C@H](O[C@H]2[C@H](O)[C@@H](O)[C@H](N)C[C@@H]2N)[C@H](N)[C@@H](O)[C@@H]1O [NEAMINE]	16 to 32 (≈ 5.16 to 10.3 µg/mL)	128 (≈ 41.3 µg/mL)	32 (≈ 10.3 µg/mL)	> 128	8	128	16		> 128	
CC(C)(O/N=C(\C(=O)N[C@@H]1C(=O)N2C(C(=O)[O-])=C(C[n+]3ccccc3)CS[C@H]12)c1csc(N)n1)C(=O)O [CEFTAZIDIME]	0.5 (≈ 0.273 µg/mL)	0.25 (≈ 0.137 µg/mL)	> 128	> 128						
NC[C@H]1O[C@H](O[C@H]2[C@H](OCCCCCCNC(=O)CCCCN(Cc3ccccn3)Cc3ccccn3)[C@@H](OCc3ccc4ccccc4c3)[C@H](N)C[C@@H]2N)[C@H](N)[C@@H](OCc2ccc3ccccc3c2)[C@@H]1OCc1ccc2ccccc2c1	8 to 16 (≈ 8.99 to 18 µg/mL)	8 to 16 (≈ 8.99 to 18 µg/mL)	16 (≈ 18 µg/mL)	8 (≈ 8.99 µg/mL)	4	2 to 4	8	Dose-dependent effect	4 to 8	Activity [14]: 60%; Activity [13]: Active
N=C(N)NCCC[C@H](NC(=O)[C@@H](N)Cc1ccccc1)C(=O)Nc1ccc2ccccc2c1 (H-Phe-Arg-βNA)										Activity [18]: inactive
